Laboratory results taken from ChEMBL document CHEMBL4513216, “Probing the Open Global Health Chemical Diversity Library for Multistage-Active Starting Points for Next-Generation Antimalarials” (ACS Infect Dis, 2020).

Assay: Toxicity liver stage against HepG2, at 10uM
Assay type: cell-based
Parameters: test concentration 10 uM, cell line HepG2-A16-CD81EGFP
Details: human, HepG2-A16-CD81EGFP cells; read-out: INHIBITION
Outline: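 Uninfected HepG2-A16-CD81EGFP cells, 3 × 10^3 per well, 1536-well, plated on prespotted compound at 10 μM final, parasite-free screening media added to match infected plates; puromycin 10 μM positive, DMSO 0.5% negative; run in parallel with 48 h PbLuc assay at 37 °C, 5% CO2; viability by CellTiter-Glo luminescence, normalized to controls.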

SMILES | cytotoxicity at 10 µM [%]
O=C(c1cnccn1)N1CCCC2(CCN(c3ccccn3)C2)C1 (stereo not drawn) | 5.77
CCC(C)(C)C(=O)N1CCN(C2=NCC(C)S2)CC1 (stereo not drawn) | -144
O=C(Nc1cccnc1)Nc1cccc(CN2CCC(O)CC2)c1 | -4.06
Cc1noc(C)c1CC(=O)N1CCc2sccc2C1 | -18.4
COCc1ccc(CNc2cncc(-n3cccn3)n2)cc1 | 6
Cc1[nH]c(-c2ccccc2)nc1C(=O)N1CCC2(CCCO2)CC1 | 2.8
Cc1noc(C)c1CN1CCC2(CC1)NC(=O)CC2c1cnn(C)c1 (stereo not drawn) | 5.64
CCSCCC(=O)NCc1cnn(-c2ccc(F)cc2F)c1 | -5.61
Cc1ccoc1C(=O)N1CCOC2(CCCC2)C1 | -4.55
CCCOCC(=O)N1CCC2(CC1)c1nc[nH]c1CCN2S(C)(=O)=O | 3.22
O=C(Cn1nc(-c2cccs2)ccc1=O)N1CCCCCC1 | -2.7
Cc1ncsc1CNC(=O)NCC1(c2ccc3c(c2)OCO3)CC1 | 14.3
Cc1ccccc1C1(CNC(=O)N2CCC(CC(N)=O)CC2)CC1 | 4.48
CC(C)(C)n1cc(C2=CCN(CCNC(N)=O)CC2)cn1 | -3.51
CNC(=O)COC1COC2(CCN(c3ccc(C#N)cc3)CC2)C1 (stereo not drawn) | -75.7
O=C(Cn1nnc(-c2cc3ccccc3o2)n1)N1CCOCC1 | 7.63
O=C(CCc1cccnc1)N1CCCC(n2cncn2)C1 (stereo not drawn) | -10.9
N#Cc1cc(NC(=O)c2cscn2)ccc1N1CCC(O)CC1 | 6.59
Cc1nnc([C@H]2C[C@H]3CN(C(=O)Cc4ccc(F)cc4)CC[C@@H]3O2)o1 | -104
Cc1noc(C)c1CNCC1CCCN1c1cccnn1 (stereo not drawn) | 3.3
O=C(c1cc(Cl)c2c(c1)OCO2)N1CCCC(n2cncn2)C1 (stereo not drawn) | -8.75
CCCC(=O)N(CCCN1CCOCC1)c1nc2c(C)c(C)ccc2s1 | -12.6
Cc1nc2c(c(Nc3ccccn3)n1)CN(S(C)(=O)=O)CC2 | 11.1

SMILES | cytotoxicity at 10 µM [%]
CCNc1ncc(C(=O)N2CCc3c(nc(C)nc3N(C)C)C2)cn1 | -3.28
Nc1nc2nc(C3CCN(C(=O)c4cscn4)C3)ccc2s1 (stereo not drawn) | -5.72
CCOC(=O)C1(O)CCN(C(=O)Nc2cccc(CC)c2)CC1 | -140
CN(C)C(=O)CN1CCCC2(CCN(c3ccsc3)C2=O)C1 (stereo not drawn) | 9.88
COc1cc(NC(=O)N(C)CCC2CC2)ncn1 | -1.3
CN(C)CCC1CCCCN1Cc1cnc(-c2ccccn2)nc1 (stereo not drawn) | 3.74
CCn1cc(NS(=O)(=O)c2ccc(Br)s2)c(C(=O)NCC(C)C)n1 | 6.86
c1cnc(N2CC[C@@H](N3CCOCC3)[C@@H]2Cc2ccncc2)nc1 | 2.9
Cc1nccn1C1CCCN(C(=O)c2cccc(OCC(N)=O)c2)C1 (stereo not drawn) | -13
O[C@@H]1CC(CNCc2cccc(Cl)c2)(COc2cccnc2)C[C@@H]1O (stereo partly drawn) | -1.29
NCC1[C@H]2CN(CCc3ccccc3)C[C@@H]12 (stereo partly drawn) | 5.22
O=C(c1ccc(NCc2ccco2)nc1)N1CCc2ccccc21 | -4.6
CC(C)NC(=O)N1CCC2(CC1)Cc1ccccc1CNC2=O | 1.33
COCC1c2nnn(CC3CC3)c2CCN1C(=O)Cc1cccs1 (stereo not drawn) | -15.8
CC(C)(C)NC(=O)CNC(=O)Nc1cc(-c2ccccc2)ns1 | 16.6
CNC(=O)c1ccc(OC)c(NCc2ncc(-c3cccs3)o2)c1 | 14
CCOCCN1CCN(Cc2nnc(-c3ccco3)o2)CC1 | -53.1
COc1ccc(CC(=O)Nc2ccc3ncn(C)c(=O)c3c2)cc1 | 1.29
Cc1ccc(N2CCN(C(=O)CCc3n[nH]c(C)n3)CC2=O)cc1 | -4.06
CN(C(=O)c1ccc(C#N)cc1)c1nnc(C2CCOC2)s1 (stereo not drawn) | 0.36
CC(=O)Nc1ccc(CC(=O)N2CC(S(=O)(=O)C3CCCCC3)C2)cc1 | -12.8
CCn1ccnc1CN1CCN(Cc2cnc(C)cn2)CC1C (stereo not drawn) | -2.76
Cc1cc(CN(C)C(=O)c2ccc(Cl)c(N3CCCC3=O)c2)no1 | -14.5

SMILES | cytotoxicity at 10 µM [%]
Cc1nnc(CN2C[C@H](NC(=O)C3CCOCC3)[C@@H](C(C)C)C2)s1 | -3.41
Cc1nc(C)n(CC2CCCCN2Cc2nc3ccccc3o2)n1 (stereo not drawn) | -6.8
CN(C)CC1CN(Cc2coc(-c3ccccc3)n2)CCO1 (stereo not drawn) | -10.8
CC(=O)Nc1c(C)noc1C=Cc1ccc(C)c(S(=O)(=O)NC2CC2)c1 | 0.905
COCC(=O)N[C@@H]1CN(Cc2ccc3c(c2)OCCO3)C[C@H]1O | -27.1
c1cncc(-c2ncnc3c2CCN(Cc2cccs2)CC3)c1 | 19.9
CN(C)C(=O)N1Cc2nnn(C)c2C(COCC2CC2)C1 (stereo not drawn) | -10.7
CCC(C(=O)NCc1ccncc1)N(c1ccccc1)S(C)(=O)=O (stereo not drawn) | -1.17
CN(C)Cc1noc2c1CN(Cc1ccc[nH]1)CC2 | 7.01
Cc1cnc(C(=O)NC(CN2CCCC2=O)c2ccccc2)cn1 (stereo not drawn) | -8.8
CN1CCN(C=C2N=C(c3cc(-c4ccccc4F)n[nH]3)ON2)CC1 | -4.92
Cc1nc(CN2CCCC(CCc3ccccc3C(F)(F)F)C2)no1 (stereo not drawn) | 2.79
COCCCNC(=O)CN1CCSC(c2ccccc2)C1 (stereo not drawn) | 13.5
Cc1ccccc1[C@@H]1CN(Cc2nc3ncccn3n2)C[C@H]1C(=O)O | -6.55
Cc1ccc(NCCCNC(=O)C2CCCN(Cc3ccco3)C2)nc1 (stereo not drawn) | 3.15
CC(NC(=O)CNS(C)(=O)=O)c1ccccc1Oc1ccccc1 (stereo not drawn) | 4.69
Cc1nc2ccccc2nc1CN1CCCC1Cn1cccn1 (stereo not drawn) | -31.4
c1ccc(-c2nnc([C@H]3CCN(C4CCOCC4)C3)o2)cc1 | -1.05
Cc1ccc(C(=O)NCCCn2cncn2)c(=O)[nH]1 | -14.4
CN(C)CCN1CCC2[C@@H]1CCN2Cc1ccc2c(c1)OCO2 (stereo partly drawn) | -4.28
Cc1cc(=O)n(CC(=O)Nc2ccc(C(N)=O)cc2)nc1C | -10.9
CCNC(=O)Cc1c(C)nc2c(c1C)c(=O)[nH]n2C | 2.62
NCC(=O)N1CCCC1c1n[nH]cc1-c1ccccc1F (stereo not drawn) | 2.37

SMILES | cytotoxicity at 10 µM [%]
Cc1nc2cc(C3CCN(Cc4cccc(F)c4F)C3)nn2c(O)c1C (stereo not drawn) | 0.333
Cc1ccc(NC(=O)CNc2ccn(CC(N)=O)n2)c(Cl)c1 | 4.44
Nc1nc2c(c(N3CCN(C(=O)c4cccs4)CC3)n1)CCCC2 | 7.9
NC(C(=O)N1CCSc2ccccc2C1)c1ccccc1 (stereo not drawn) | 4.59
Cc1noc(C)c1C(=O)N1CCCC(c2c(C)c(=O)nc3n2CCC3)C1 (stereo not drawn) | -21.1
O=c1cc(-c2ccc(F)cc2)nc2n1CCCCC2 | -1.91
COCC1CN(Cc2ccncc2)Cc2nnn(CC3CC3)c21 (stereo not drawn) | -5.91
CCCN1CCN(C(=O)Cc2cccnc2)[C@H]2CS(=O)(=O)C[C@H]21 | -8.26
CC(C)CN1CCCC2(CCN(c3ccccn3)C2)C1 (stereo not drawn) | -1.22
Cc1nc(C(C)C)sc1C(=O)NCCSc1ccccn1 | 3.76
CN(C)CCN1CCc2ncc(CN(C)Cc3ccco3)n2CC1 | -6.26
CCN(C(c1cccnc1)c1ccc(F)cc1F)S(C)(=O)=O (stereo not drawn) | 10.8
CC(=O)Nc1ccc(CNc2ccn(Cc3ccccc3)n2)cc1 | 10.1
CCCc1nnc(N2CCC(N3CCCCCC3)CC2)o1 | -15.3
CN1CCC(N(C)c2ccccc2CNCc2ccco2)CC1 | -9.05
CC(C)(C)n1nnnc1CN(Cc1ccccc1)Cc1ccccc1Cl | 8.56
CC(C)(C)NC(=O)C1CSCN1S(=O)(=O)c1ccc(F)cc1 (stereo not drawn) | 0.65
COCCCNC(=O)NCc1ccc(C)cc1 | 3.37
O=c1n(Cc2cccc(F)c2)nc2ncccn12 | -7.9
CC(C)(C)n1ncc2c1NC(=O)CC2c1c(F)cccc1F (stereo not drawn) | -1.53
CC(C)NCC1(COc2ccccc2)C[C@@H](O)[C@@H](O)C1 (stereo partly drawn) | 0.67
Cn1cnc2c1C(COCC1CCOCC1)CN(C(=O)C1CC=CC1)C2 (stereo not drawn) | -75.5
O=C(Cc1ccccc1F)N1CCN(Cc2noc(C3CC3)n2)CC1 | -2.21

SMILES | cytotoxicity at 10 µM [%]
CSCC[C@@H](CO)n1ccnc1-c1ccc(C)o1 | 7.02
CCNC(=O)c1ccnc(NCC2COc3cc(OC)ccc3C2)c1 (stereo not drawn) | 0.145
Cc1cc2cccc(NC(=O)N3CC[C@H]4CC[C@@H](C3)N4C)c2o1 | 7.89
Cc1nc(CCNC(=O)NC2CCCN(c3ncccn3)C2)cs1 (stereo not drawn) | -129
Cc1ccc(S(=O)(=O)NC(=O)COc2cccc(C#N)c2)c(C)c1 | 3.73
CCn1cc(CN2CCN(C(=O)N3CCOCC3)CC2)cn1 | -52.8
CN(C)CC1(O)CCN(C(=O)Cc2ccc3ccccc3c2)C1 (stereo not drawn) | -6.77
Cc1nc(-c2ccccc2)sc1CSCCC(N)=O | -7.97
COc1ncccc1CN1C[C@H]2CCN(c3ncccn3)C[C@H]2C1 | 2.66
CCC(NC(=O)CCNC(=O)c1ccccc1F)c1cc(C)ccn1 (stereo not drawn) | -11.4
Cc1ncsc1CN1CC2(CCCC2)CC1=O | -0.369
CCOc1ccccc1CNC1CCCN(Cc2noc(C)n2)C1 (stereo not drawn) | -13.1
Cc1ccoc1C(=O)N(CCN(C)C)Cc1ccccn1 | -5.47
Cc1ccc(NC(=O)CSCc2cccnc2)nc1 | -46.4
NCc1cnn(-c2ccccc2C(=O)NCc2ccccn2)c1 | -19.9
Cn1cccc(NC(=O)NCCc2cccc(O)c2)c1=O | -43.6
CN(CC(N)=O)Cc1ccc(F)cc1Cl | -3.53
CCCS(=O)(=O)N1CCN(Cc2ccco2)CC1 | 4.28
CN(CC1(C)COC1)C(=O)c1cc(-c2cnn(C)c2)nc2ccccc12 | 0.89
CCC(C)(NCc1ncc(C(C)C)o1)c1nccs1 (stereo not drawn) | 18.9
CC(CCN(C)C)NC(=O)N1CCSC(C)(C)C1 (stereo not drawn) | 5.4
